Measurements taken from ChEMBL document CHEMBL4229344 (Eur J Med Chem, 2018).
Calls of active or inactive are those of the source. The calls are words filed in the database; no cut-off is given here.

Legend:
[1] = test system: ALK tyrosine kinase receptor (Homo sapiens), Q9UM73 [C1156Y]; assay: Binding affinity to wild-type human partial length ALK C1156Y mutant (I1088 to E1409 residues) expressed in mammalian expression system assessed as residual binding level at 1 uM by Kinomescan method relative to control
Summary of the method: (§1)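 Single-concentration KINOMEscan (DiscoverX) binding screen at 1 μM against a panel of 468 purified kinases and mutants. The read-out is binding relative to control.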

[2] = test system: Tyrosine-protein kinase ABL1 (Homo sapiens), P00519 [T315I]; assay: Binding affinity to human non-phosphorylated ABL1 T315I mutant (S229 to K512 residues) expressed in mammalian expression system assessed as residual binding level at 1 uM by Kinomescan method relative to control
Summary of the method: (§2)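 Kinome-wide single-concentration binding screen (KINOMEscan) at 1 μM against a panel of 468 purified kinases and mutants. Read-out is relative binding of each kinase compared with control. Selectivity across the panel was summarised as an S(10) score.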

EOL1 = assay: Antitumor activity against human EOL-1 cells engrafted in ip dosed NOD-SCID mouse assessed as increase in mouse survival administered 3 weeks post cell inoculation; assay type: functional, organism-based
Summary of the method: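 Daily i.p. dosing started 3 weeks after inoculation at 7.5, 15 or 30 mg/kg/day. Mice monitored daily and euthanized when moribund or at hind-limb paralysis. Bone marrow cells, after red-cell lysis, stained with PE anti-HLA-ABC and counted by flow cytometry.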

[3] = biological target: Dual specificity protein kinase CLK4 (Homo sapiens) (UniProt Q9HAZ1); assay: Binding affinity to wild-type human partial length CLK4 (R135 to K481 residues) expressed in bacterial expression system assessed as residual binding level at 1 uM by Kinomescan method relative to control
Sequence of Dual specificity protein kinase CLK4 (Homo sapiens) (Q9HAZ1 whole entry, looked up, the tested form may be a part): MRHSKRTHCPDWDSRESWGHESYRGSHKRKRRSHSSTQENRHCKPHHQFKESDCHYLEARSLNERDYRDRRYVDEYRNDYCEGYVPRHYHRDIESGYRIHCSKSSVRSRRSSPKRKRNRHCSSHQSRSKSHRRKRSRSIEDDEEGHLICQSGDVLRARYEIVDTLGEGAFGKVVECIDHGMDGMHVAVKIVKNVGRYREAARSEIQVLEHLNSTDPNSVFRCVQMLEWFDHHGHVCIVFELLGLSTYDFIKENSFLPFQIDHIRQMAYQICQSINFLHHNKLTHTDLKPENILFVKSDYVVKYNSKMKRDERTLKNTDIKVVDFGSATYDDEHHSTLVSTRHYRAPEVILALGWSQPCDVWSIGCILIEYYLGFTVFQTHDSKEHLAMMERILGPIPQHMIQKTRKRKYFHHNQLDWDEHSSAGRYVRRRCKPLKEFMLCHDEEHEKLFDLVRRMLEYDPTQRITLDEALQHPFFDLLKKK
Summary of the method: (§3)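 Kinome-wide competition binding screen against a panel of 468 purified kinases/mutants, with the test compound at a single concentration of 1 μM. Read-out is the relative binding activity of each kinase in the presence of compound.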

[4] = biological target: Casein kinase I isoform gamma-2 (Homo sapiens) (UniProt P78368); assay: Binding affinity to wild-type human full length CSNK1G2 (M1 to K415 residues) expressed in bacterial expression system assessed as residual binding level at 1 uM by Kinomescan method relative to control
Summary of the method: (§4)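 Single-concentration (1 μM) competition-binding screen run by KINOMEscan against a panel of 468 purified kinases and mutants. The read-out is the relative binding activity of the test compound to each kinase.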

[5] = biological target: Homeodomain-interacting protein kinase 3 (Homo sapiens) (UniProt Q9H422); assay: Binding affinity to wild-type human partial length HIPK3 (M153 to N562 residues) expressed in mammalian expression system assessed as residual binding level at 1 uM by Kinomescan method relative to control
[6] = biological target: Cyclin-dependent kinase 19 (Homo sapiens) (UniProt Q9BWU1); assay: Binding affinity to wild-type human partial length CDK11 (M1 to N360 residues) expressed in bacterial expression system assessed as residual binding level at 1 uM by Kinomescan method relative to control; summary of the method: as §3
Sequence of Cyclin-dependent kinase 19 (Homo sapiens) (Q9BWU1 whole entry, the tested form may be a part): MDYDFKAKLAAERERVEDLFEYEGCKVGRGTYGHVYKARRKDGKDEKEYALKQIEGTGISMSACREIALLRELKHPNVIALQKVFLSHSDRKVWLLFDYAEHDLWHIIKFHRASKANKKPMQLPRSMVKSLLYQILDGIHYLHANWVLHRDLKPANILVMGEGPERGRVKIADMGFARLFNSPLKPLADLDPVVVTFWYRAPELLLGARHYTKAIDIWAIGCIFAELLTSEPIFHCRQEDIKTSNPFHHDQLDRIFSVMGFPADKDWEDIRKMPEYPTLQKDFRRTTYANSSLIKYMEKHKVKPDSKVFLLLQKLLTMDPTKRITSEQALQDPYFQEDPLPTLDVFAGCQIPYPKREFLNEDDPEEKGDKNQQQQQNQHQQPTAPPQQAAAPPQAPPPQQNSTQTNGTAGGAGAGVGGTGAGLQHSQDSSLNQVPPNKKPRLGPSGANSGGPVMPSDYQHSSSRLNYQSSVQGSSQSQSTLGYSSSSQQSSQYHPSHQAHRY

[7] = biological target: Mitogen-activated protein kinase 9 (Homo sapiens) (UniProt P45984); assay: Binding affinity to wild-type human full length JNK2 (M1 to Q382 residues) expressed in mammalian expression system assessed as residual binding level at 1 uM by Kinomescan method relative to control
Sequence of Mitogen-activated protein kinase 9 (Homo sapiens) (P45984 whole entry, looked up, the tested form may be a part): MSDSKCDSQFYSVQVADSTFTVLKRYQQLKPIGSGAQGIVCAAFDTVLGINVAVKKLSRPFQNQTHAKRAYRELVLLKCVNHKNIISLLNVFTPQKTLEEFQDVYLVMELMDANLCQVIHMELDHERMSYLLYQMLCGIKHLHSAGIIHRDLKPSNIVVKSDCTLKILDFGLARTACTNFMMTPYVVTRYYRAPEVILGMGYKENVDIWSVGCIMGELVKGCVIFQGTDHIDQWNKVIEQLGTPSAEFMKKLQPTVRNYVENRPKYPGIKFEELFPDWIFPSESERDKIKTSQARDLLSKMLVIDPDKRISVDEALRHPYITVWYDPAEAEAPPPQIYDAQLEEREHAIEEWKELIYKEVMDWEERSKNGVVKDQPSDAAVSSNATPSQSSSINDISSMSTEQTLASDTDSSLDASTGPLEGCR
Summary of the method: (§5)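 KINOMEscan competition binding against 468 purified kinases/mutants, test compound at 1 µM; residual binding relative to control.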

[8] = biological target: Non-receptor tyrosine-protein kinase TYK2 (Homo sapiens) (UniProt P29597); assay: Binding affinity to wild-type human partial length TYK2 JH1 catalytic domain (V877 to C1187 residues) expressed in mammalian expression system assessed as residual binding level at 1 uM by Kinomescan method relative to control
Sequence of Non-receptor tyrosine-protein kinase TYK2 (Homo sapiens) (P29597 whole entry, the tested form may be a part): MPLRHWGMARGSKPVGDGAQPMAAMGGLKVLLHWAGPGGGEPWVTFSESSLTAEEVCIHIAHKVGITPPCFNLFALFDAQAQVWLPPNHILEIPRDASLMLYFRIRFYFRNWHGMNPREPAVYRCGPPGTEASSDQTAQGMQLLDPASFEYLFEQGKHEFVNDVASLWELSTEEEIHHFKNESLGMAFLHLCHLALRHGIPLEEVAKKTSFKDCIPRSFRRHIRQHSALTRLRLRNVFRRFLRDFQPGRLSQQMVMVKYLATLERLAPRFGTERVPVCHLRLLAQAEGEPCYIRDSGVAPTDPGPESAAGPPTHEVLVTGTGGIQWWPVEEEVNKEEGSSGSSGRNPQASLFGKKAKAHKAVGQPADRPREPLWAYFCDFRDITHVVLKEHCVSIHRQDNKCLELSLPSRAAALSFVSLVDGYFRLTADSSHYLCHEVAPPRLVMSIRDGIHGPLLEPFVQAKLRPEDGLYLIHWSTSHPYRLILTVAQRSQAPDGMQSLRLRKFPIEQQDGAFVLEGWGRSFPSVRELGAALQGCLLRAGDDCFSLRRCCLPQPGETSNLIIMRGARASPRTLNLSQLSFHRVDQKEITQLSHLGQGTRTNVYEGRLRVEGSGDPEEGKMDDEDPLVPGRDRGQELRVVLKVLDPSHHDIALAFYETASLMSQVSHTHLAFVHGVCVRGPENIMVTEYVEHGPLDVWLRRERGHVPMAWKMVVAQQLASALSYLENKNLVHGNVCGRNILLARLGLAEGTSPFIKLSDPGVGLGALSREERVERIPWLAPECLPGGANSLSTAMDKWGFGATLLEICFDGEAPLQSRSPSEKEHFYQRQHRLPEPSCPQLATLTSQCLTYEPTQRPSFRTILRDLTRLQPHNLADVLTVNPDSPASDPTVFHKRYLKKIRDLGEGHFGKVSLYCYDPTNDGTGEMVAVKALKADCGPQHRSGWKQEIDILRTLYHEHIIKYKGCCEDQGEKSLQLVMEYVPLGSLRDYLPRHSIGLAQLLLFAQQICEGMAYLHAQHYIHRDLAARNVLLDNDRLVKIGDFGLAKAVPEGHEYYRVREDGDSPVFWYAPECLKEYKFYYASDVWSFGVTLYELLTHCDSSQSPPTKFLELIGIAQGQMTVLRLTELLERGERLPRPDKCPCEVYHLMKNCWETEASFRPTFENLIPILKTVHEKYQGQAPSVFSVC

[9] = biological target: Platelet-derived growth factor receptor beta (Homo sapiens, UniProt P09619); assay: Binding affinity to wild-type human partial length PDGFRbeta (V582 to Y1009 residues) expressed in bacterial expression system assessed as residual binding level at 1 uM by Kinomescan method relative to control
Summary of the method: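 KINOMEscan competition binding against a panel of 468 purified kinases/mutants, compound tested at 1 μM; readout is relative binding activity versus control.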

[10] = biological target: Ribosomal protein S6 kinase alpha-2 (Homo sapiens) (UniProt Q15349); assay: Binding affinity to wild-type human partial length C-terminal RSK3 kinase domain 2 (V403 to K700 residues) expressed in bacterial expression system assessed as residual binding level at 1 uM by Kinomescan method relative to control
[11] = biological target: Cyclin-dependent kinase-like 2 (Homo sapiens) (UniProt Q92772); assay: Binding affinity to wild-type human partial length CDKL2 (M1 to D327 residues) expressed in bacterial expression system assessed as residual binding level at 1 uM by Kinomescan method relative to control
[12] = biological target: Serine/threonine-protein kinase 16 (Homo sapiens) (UniProt O75716); assay: Binding affinity to wild-type human partial length STK16 (G11 to I305 residues) expressed in bacterial expression system assessed as residual binding level at 1 uM by Kinomescan method relative to control
Sequence of Serine/threonine-protein kinase 16 (Homo sapiens) (O75716 whole entry, the tested form may be a part): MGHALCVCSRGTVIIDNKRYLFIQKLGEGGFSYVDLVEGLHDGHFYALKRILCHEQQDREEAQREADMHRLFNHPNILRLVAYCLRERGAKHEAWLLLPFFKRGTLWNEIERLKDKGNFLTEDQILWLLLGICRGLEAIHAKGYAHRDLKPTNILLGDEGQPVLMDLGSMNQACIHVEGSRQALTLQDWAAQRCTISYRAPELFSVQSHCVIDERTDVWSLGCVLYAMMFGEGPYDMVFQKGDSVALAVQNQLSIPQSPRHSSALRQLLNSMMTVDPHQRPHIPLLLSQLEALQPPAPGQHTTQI

[13] = biological target: Cyclin-dependent kinase 3 (Homo sapiens) (UniProt Q00526); assay: Binding affinity to wild-type human full length CDK3 (M1 to H305 residues) expressed in bacterial expression system assessed as residual binding level at 1 uM by Kinomescan method relative to control; summary of the method: as §4
[14] = biological target: Platelet-derived growth factor receptor alpha (Homo sapiens, UniProt P16234); assay: Inhibition of PDGFRalpha autophosphorylation at Y849 residue in human EOL-1 cells up to 300 nM after 2 hrs by Western blot analysis; assay type: cell-based
[15] = biological target: Calcium/calmodulin-dependent protein kinase type II subunit alpha (Homo sapiens) (UniProt Q9UQM7); assay: Binding affinity to wild-type human partial length CAMK2A (M1 to K328 residues) expressed in bacterial expression system assessed as residual binding level at 1 uM by Kinomescan method relative to control; summary of the method: as §3
[16] = biological target: Mitogen-activated protein kinase kinase kinase 5 (Homo sapiens) (UniProt Q99683); assay: Binding affinity to wild-type human partial length ASK1 (E648 to S964 residues) expressed in bacterial expression system assessed as residual binding level at 1 uM by Kinomescan method relative to control; summary of the method: as §1
[17] = biological target: Leukocyte tyrosine kinase receptor (Homo sapiens) (UniProt P29376); assay: Binding affinity to wild-type human partial length LTK (P422 to S744 residues) expressed in bacterial expression system assessed as residual binding level at 1 uM by Kinomescan method relative to control; summary of the method: as §3
Sequence of Leukocyte tyrosine kinase receptor (Homo sapiens) (P29376 whole entry, the tested form may be a part): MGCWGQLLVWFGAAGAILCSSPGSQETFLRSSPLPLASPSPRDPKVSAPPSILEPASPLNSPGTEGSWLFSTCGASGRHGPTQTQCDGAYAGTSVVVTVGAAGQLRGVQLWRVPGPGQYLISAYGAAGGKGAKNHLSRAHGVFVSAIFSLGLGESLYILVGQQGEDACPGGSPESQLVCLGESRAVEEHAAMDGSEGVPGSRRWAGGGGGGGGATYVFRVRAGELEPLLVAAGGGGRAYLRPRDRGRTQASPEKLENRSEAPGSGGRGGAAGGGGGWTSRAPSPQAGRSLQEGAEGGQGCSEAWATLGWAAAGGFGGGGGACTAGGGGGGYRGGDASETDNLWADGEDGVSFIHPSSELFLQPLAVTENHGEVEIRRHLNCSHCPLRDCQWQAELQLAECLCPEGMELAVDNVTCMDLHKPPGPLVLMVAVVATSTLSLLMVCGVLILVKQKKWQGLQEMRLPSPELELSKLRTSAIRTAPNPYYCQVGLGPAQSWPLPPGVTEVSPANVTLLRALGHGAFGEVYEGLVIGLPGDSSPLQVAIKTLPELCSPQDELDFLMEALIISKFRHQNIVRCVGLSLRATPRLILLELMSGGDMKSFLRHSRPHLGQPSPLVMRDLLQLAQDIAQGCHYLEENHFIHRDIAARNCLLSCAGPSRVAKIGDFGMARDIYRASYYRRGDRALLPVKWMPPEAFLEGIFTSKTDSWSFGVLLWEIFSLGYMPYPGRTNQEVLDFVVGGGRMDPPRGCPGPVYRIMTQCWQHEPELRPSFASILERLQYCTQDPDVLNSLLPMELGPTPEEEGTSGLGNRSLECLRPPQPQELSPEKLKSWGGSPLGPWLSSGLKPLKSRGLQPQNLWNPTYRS

[18] = biological target: Serine/threonine-protein kinase PAK 3 (Homo sapiens) (UniProt O75914); assay: Binding affinity to wild-type human full length PAK3 (M1 to R544 residues) expressed in bacterial expression system assessed as residual binding level at 1 uM by Kinomescan method relative to control; summary of the method: as §5
[19] = biological target: Tyrosine-protein kinase SYK (Homo sapiens) (UniProt P43405); assay: Binding affinity to wild-type human partial length SYK (D354 to N635 residues) expressed in bacterial expression system assessed as residual binding level at 1 uM by Kinomescan method relative to control
[20] = test system: Epidermal growth factor receptor (Homo sapiens), P00533 [UNDEFINED MUTATION]; assay: Binding affinity to human partial length EGFR L747-S752del/P753S mutant expressed in bacterial expression system assessed as residual binding level at 1 uM by Kinomescan method relative to control; summary of the method: as §2
Sequence of Epidermal growth factor receptor (Homo sapiens), P00533 [UNDEFINED MUTATION] (P00533 whole entry, looked up, stated change not applied): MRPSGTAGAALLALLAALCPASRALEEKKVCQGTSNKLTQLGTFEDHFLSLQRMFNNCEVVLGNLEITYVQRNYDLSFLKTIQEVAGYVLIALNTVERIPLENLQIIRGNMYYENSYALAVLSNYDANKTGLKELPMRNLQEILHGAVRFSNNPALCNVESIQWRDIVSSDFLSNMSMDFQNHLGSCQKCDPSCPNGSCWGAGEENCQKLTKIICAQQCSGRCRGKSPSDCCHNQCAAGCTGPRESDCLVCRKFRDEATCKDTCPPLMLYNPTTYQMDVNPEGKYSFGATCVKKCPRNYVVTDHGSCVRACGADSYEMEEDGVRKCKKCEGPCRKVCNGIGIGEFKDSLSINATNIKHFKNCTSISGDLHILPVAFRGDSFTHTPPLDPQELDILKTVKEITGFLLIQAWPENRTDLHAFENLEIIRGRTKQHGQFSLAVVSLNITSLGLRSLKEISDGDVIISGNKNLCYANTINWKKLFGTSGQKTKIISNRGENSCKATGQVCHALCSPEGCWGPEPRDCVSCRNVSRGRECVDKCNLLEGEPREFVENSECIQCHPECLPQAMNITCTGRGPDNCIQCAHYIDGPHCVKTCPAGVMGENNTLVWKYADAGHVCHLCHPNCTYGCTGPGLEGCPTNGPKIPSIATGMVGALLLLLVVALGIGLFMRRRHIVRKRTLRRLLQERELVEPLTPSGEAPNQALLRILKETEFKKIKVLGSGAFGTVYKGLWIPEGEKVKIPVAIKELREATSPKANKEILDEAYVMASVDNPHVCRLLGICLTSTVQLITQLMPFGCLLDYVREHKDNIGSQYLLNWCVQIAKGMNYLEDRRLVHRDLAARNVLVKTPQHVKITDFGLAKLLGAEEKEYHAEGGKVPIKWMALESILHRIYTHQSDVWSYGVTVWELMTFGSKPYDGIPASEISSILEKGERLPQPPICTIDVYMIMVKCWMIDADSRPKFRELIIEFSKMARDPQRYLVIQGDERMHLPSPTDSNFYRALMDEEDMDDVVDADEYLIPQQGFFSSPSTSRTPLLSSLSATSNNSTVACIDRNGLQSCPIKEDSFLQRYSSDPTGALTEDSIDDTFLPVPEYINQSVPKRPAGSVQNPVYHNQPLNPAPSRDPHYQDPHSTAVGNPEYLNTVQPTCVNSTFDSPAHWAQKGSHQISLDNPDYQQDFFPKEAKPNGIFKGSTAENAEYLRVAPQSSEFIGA

`Cc1ccc(NC(=O)c2ccc(CN(CCN(C)C)C(=O)c3cccnc3)cc2)cc1Nc1nccc(-c2cccnc2)n1` was tested, and the Activity [1] was 100%, the Activity [2] was 100% and the Activity (EOL1) was “Dose-dependent effect”. It also gave an Activity [3] of 66%, an Activity [4] of 99% and an Activity [5] of 93%. It also gave an Activity [6] of 82%, an Activity [7] of 91% and an Activity [8] of 100%. For the same compound, the Activity [9] was 0.7%, the Activity [10] was 88% and the Activity [11] was 95%. For the same compound, the Activity [12] was 88%, the Activity [13] was 85% and the inhibition [14] was “Active”. For the same compound, the Activity [15] was 89%, the Activity [16] was 100% and the Activity [17] was 87%. The Activity [18] was 40%, the Activity [19] was 96% and the Activity [20] was 96%.
